Test results as given in ChEMBL document CHEMBL1138699, “Design, synthesis, and biological evaluation of the first selective nonpeptide AT2 receptor agonist” (J Med Chem, 2004).
One block for each molecule: values may come before it.

How the values were obtained:
[1] = target: T1, Angiotensin II receptor (AT-1) type-1 (Rattus norvegicus, UniProt P29089+P25095); experiment: Displacement of [125I]-Ang II from rat liver membrane angiotensin II type 1 (AT1) receptor
T1 sequence (P29089 whole entry): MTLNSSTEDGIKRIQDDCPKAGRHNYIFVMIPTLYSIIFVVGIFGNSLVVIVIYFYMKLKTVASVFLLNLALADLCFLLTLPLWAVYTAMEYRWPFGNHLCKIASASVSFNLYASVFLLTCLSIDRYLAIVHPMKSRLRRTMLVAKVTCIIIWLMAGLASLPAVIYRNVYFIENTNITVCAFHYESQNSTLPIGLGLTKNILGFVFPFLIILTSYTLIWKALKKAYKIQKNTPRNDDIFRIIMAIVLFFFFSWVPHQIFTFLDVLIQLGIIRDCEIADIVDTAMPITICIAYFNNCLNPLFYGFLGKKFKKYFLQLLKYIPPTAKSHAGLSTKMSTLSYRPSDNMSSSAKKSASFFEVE
T1 sequence (P25095 whole entry): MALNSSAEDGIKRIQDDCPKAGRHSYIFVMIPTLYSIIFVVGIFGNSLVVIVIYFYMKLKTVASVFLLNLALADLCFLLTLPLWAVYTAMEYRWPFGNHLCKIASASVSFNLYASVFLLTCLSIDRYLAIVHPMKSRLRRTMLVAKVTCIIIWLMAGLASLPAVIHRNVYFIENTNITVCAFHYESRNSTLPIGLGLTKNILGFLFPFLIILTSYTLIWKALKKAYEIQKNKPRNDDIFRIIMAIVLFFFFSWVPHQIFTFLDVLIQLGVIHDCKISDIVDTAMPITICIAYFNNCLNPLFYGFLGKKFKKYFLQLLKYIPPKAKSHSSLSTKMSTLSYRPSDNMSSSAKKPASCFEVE

[2] = test system: Rattus norvegicus; experiment: Concentration of compound required to stimulate secretion of duodenal alkaline secretion in rats when administered intralbuminally was determined; format: functional
Method in brief: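 Same anaesthetized Sprague-Dawley duodenal pH-stat preparation (saline perfusate titrated to pH 7.4 with 0.02 M HCl). Here the agonist went into the intraluminal perfusate at 100 µM, with PD 123,319 at 150 µM intraluminally for antagonism. Net change over basal at 30-45 min; n = 5.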

[3] = organism: Rattus norvegicus; experiment: Compound was tested for its ability to rise duodenal alkaline secretion in rats was determined; format: functional
Method in brief: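 Anaesthetized (pentobarbital ip 60 mg/kg, then 30 mg kg-1 h-1) nonfasted male Sprague-Dawley rats at 38 °C. Isolated duodenal segment with bile duct diverted, perfused with recirculating isotonic saline. HCO3- output pH-stat titrated to pH 7.4 with 0.02 M HCl. Intravenous infusion; net change is the 30-45 min value minus the last 15 min basal. Mean ± SEM, n = 5; ANOVA with Bonferroni.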

[4] = target: Mitogen-activated protein kinase 3 (Homo sapiens) (UniProt P27361); experiment: Concentration required to abolish MAPK activity in mouse neuroblastoma and rat glioma hybrid NG 108-15 cells; format: functional, cell-based
Sequence of Mitogen-activated protein kinase 3 (Homo sapiens) (P27361 whole entry): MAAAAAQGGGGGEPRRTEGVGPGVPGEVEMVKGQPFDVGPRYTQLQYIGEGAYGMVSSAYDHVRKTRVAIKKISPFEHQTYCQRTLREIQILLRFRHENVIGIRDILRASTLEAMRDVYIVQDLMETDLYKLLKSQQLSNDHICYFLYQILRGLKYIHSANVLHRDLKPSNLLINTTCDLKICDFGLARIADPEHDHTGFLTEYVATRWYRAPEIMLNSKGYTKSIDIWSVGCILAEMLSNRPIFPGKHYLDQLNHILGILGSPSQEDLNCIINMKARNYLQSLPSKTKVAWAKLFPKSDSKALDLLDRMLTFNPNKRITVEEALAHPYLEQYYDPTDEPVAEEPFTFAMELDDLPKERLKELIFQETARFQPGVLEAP

[5] = target: Type-2 angiotensin II receptor (Sus scrofa); experiment: Displacement of [125I]-Ang II from pig uterus membrane angiotensin II type 2 (AT2) receptor
[6] = Half life after oral administration in rat was determined; format: ADME, organism-based; settings: in vivo
Method in brief: (§1)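 Male Sprague-Dawley rats (ca. 6-7 weeks), triplicate groups; oral gavage at 30, 100 and 300 µg/kg and single iv tail-vein bolus at 30 µg/kg. Tail-vein blood at 30 min and 1, 2, 4, 6, 8, 24 h, heparinized plasma, acetonitrile precipitation, LC-MS/MS (positive-ion SRM 476.3→293.2). Bioavailability from AUC0-8h rather than AUC0-∞.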

[7] = Bioavailability after oral administration in rat was determined; range is 20-30; format: ADME, organism-based; settings: in vivo, read-out: Bioavailabiility; method in brief: as §1
[8] = test system: NG108-15; experiment: Concentration of compound required to induce cell death of mouse neuroblastoma and rat glioma hybrid NG 108-15 cells was determined; format: functional
Method in brief: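 NG108-15 neuroblastoma × glioma hybrid cells (passage 7-30) were grown in DMEM with 10% FBS, HAT supplement and gentamycin at 37 °C under 7% CO2. They were treated 24 h after plating, with compound added daily, at 1 pM to 1 µM for 3 days. Cell death was judged by phase-contrast microscopy and micrographs.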

[9] = test system: NG108-15; experiment: Concentration of compound required to induce neurite outgrowth in mouse neuroblastoma and rat glioma hybrid NG 108-15 cells was determined; format: functional
Method in brief: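 NG108-15 cells (passage 7-30) in DMEM/10% FBS/HAT at 37 °C, 7% CO2, plated at 3 × 10^4 cells per 35 mm dish. First stimulation 24 h after plating, agonist given daily over 1 pM-1 µM for 3 days. Phase-contrast scoring: a neurite longer than the cell body counts as positive. At least 140 cells, three independent experiments.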

SMILES: CCCCOC(=O)NS(=O)(=O)c1sc(CC(C)C)cc1Cc1ccc(C#N)cc1
- Ki [1]: > 10000 nM

SMILES: Cc1cc(Cn2cnc3c2C[C@@H](C(=O)O)N(C(=O)C(c2ccccc2)c2ccccc2)C3)ccc1N(C)C.O=C(O)C(F)(F)F.O=C(O)C(F)(F)F
- Activity [2]: 150 µM
- Activity [3]: 0.3 mg/h/kg
- IC50 [1]: > 10000 nM

SMILES: COc1cccc(-c2cc(=O)c3ccccc3o2)c1N
- Activity [4]: 10 µM

SMILES: CCCCOC(=O)NS(=O)(=O)c1sc(CC(C)C)cc1Cc1ccc(-n2ccnc2)cc1
- Ki [1]: > 10000 nM

SMILES: CCCCOC(=O)NS(=O)(=O)c1ccc(Cc2cccc(OC)c2)cc1-c1ccc(Cn2c(CC)nc3c(C)cc(C)nc32)cc1
- IC50 [5]: 101 nM
- IC50 [1]: 1.4 nM

SMILES: CCCCOC(=O)NS(=O)(=O)c1sc(CC(C)C)cc1-c1ccc(Cn2cnc3ccccc32)cc1
- Ki [1]: 500 nM

SMILES: CCCCOC(=O)NS(=O)(=O)c1sc(CC(C)C)cc1-c1ccc(Cn2c(CC)nc3ccccc32)cc1
- Ki [1]: > 10000 nM

SMILES: CCCCOC(=O)NS(=O)(=O)c1sc(CC(C)C)cc1-c1ccc(Cn2ccnc2C)cc1
- Ki [1]: > 10000 nM

SMILES: CCCCOC(=O)NS(=O)(=O)c1sc(CC(C)C)cc1-c1ccc(Cn2ccnc2)cc1 [BULOXIBUTID]
- half-life [6]: 4 h
- bioavailability [7]: < 30%
- Activity [2]: 100 µM
- Activity [3]: 0.03 mg/h/kg
- Ki [1]: > 10000 nM
- Activity [8]: 1 µM
- Activity [9]: > 0.1 nM

More lines, now with the values ahead:

- Ki [1]: 100 nM
SMILES: CCCCOC(=O)NS(=O)(=O)c1sc(CC(C)C)cc1-c1ccc(CC#N)cc1

- Ki [1]: > 10000 nM
SMILES: CCCCOC(=O)NS(=O)(=O)c1sc(CC(C)C)cc1-c1ccc(Cn2cnc3cccnc32)cc1

- IC50 [1]: 1.1 nM
- Ki [1]: 3.9 nM
SMILES: CCCCOC(=O)NS(=O)(=O)c1sc(CC(C)C)cc1-c1ccc(Cn2c(CC)nc3c(C)cc(C)nc32)cc1

- Ki [1]: > 10000 nM
SMILES: CCCCOC(=O)NS(=O)(=O)c1sc(CC(C)C)cc1-c1ccc(C#N)cc1
